This note sets out measurements from ChEMBL document CHEMBL4373632, “3D QSAR-based design and liquid phase combinatorial synthesis of 1,2-disubstituted benzimidazole-5-carboxylic acid and 3-substituted-5H-benzimidazo[1,2-d][1,4]benzodiazepin-6(7H)-one derivatives as anti-mycobacterial agents” (Medchemcomm, 2019).

Values after ≈ are worked out from the molar mass of the structure shown.

Data set [1] relates to Mycobacterium tuberculosis. The data set can be described thus: Antimycobacterial activity against Mycobacterium tuberculosis H37Rv after 14 days. The format is functional. The settings on record: 336 h. In short, it runs like this: (§1)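 Mtb H37Rv grown in MB 7H9 (10% albumin dextrose saline, 0.2% glycerol, 0.05% tween-80) to OD600nm 0.2, diluted 1000× and added to 96-well plates with compounds (50 mM DMSO stocks). Tested range 0.05 to 50 μM. Incubated 37 °C for 14 days; MIC determined per standard protocol.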

Data set [2] concerns THP-1. The data set can be described thus: Cytotoxicity against human THP1 cells assessed as redution in cell viability at 50 uM by WST-1 assay. The format is cell-based. The settings on record: thp-1, 50 µM. In short, it runs like this:
(§2)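 THP-1 macrophages; viability read with the WST-1 cell proliferation kit following the manufacturer's protocol. Compounds came from 50 mM DMSO stocks, with 50 μM the highest final concentration tested.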
On the technique in general: Tetrazolium dyes change colour on reduction, which living cells bring about.

Data set [3] concerns Mycobacterium tuberculosis. The data set can be described thus: Antimycobacterial activity against Mycobacterium tuberculosis H37Rv infected in human THP-1 cells assessed as reduction in microbial growth after 4 days by ten-fold serial dilution method. It counts as functional. In short, it runs like this: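 PMA-differentiated THP-1 macrophages (2 × 10^5 per well) infected with Mtb H37Rv at MOI 1:10. At 4 h, extracellular bacteria removed with 200 μg ml–1 amikacin in RPMI for 2 h. At 24 h, cells were washed and given RPMI with drug at non-cytotoxic concentration for 4 days. Lysis in PBS–0.1% Triton X-100, then 10-fold serial dilutions plated on MB 7H11 for 3–4 weeks at 37 °C. Triplicate wells, mean + S.E.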

The test system of data set [4] is Mycobacterium tuberculosis. Briefly: Antimycobacterial activity against Mycobacterium tuberculosis. The format is functional. A digest of the protocol:
as §1

Data set [5] in a line: Lipophilicity, logP of compound. It counts as physicochemical. The settings on record: octanol/water.
Data set [6] has as its system THP-1. The data set can be described thus: Cytotoxicity against human THP1 cells assessed as redution in cell viability at 10 uM by WST-1 assay. The format is cell-based. The settings on record: thp-1, 10 µM. In short, it runs like this:
as §2

In general, MIC refers to the lowest concentration found to suppress growth. In data set [1], `O=C1Cn2c(nc3ccccc32)-c2ccc(NC(=O)c3ccc(Br)cc3)cc2N1` gave an MIC greater than 50 µM. In data set [1], `COc1ccc(-n2c(C(C)C)nc3cc(C(=O)O)ccc32)cc1OC` registered an MIC of 25 µM (≈ 8.51 µg/mL). Still for that read-out and setting: then `CC(C)c1nc2cc(C(=O)O)ccc2n1-c1ccncc1`, with 25 µM (≈ 7.03 µg/mL). The same measure, in the same setting: to `CC(C)c1nc2cc(C(=O)O)ccc2n1-c1ccccc1Cl` belongs greater than 50 µM. As to `CCOC(=O)C(=O)Nc1ccc2c(c1)NC(=O)Cn1c-2nc2ccccc21`, the lowest concentration to inhibit growth in data set [1] (MIC) was 0.78 µM (≈ 0.284 µg/mL). In addition, the Activity entry in the data set with THP-1 [2] is “Non-Toxic”.

On to `NNC(=O)c1ccncc1` [ISONIAZID], for which the “fold change (FC)” value in data set [3] came out at 30. The molecule also came in with an MIC in data set [1] of 0.39 µM (≈ 0.0535 µg/mL). `Nc1ccc2c(c1)NC(=O)Cn1c-2nc2ccccc21`: the “fold change (FC)” value in data set [3] is recorded as 8 - 10. In data set [1], the MIC came out at 0.0975 µM (≈ 0.0258 µg/mL). Further, in the data set with THP-1 [2], the Activity result is recorded as “Non-Toxic”. In the case of `CC(C)c1nc2cc(C(=O)O)ccc2n1-c1cccnc1`, in data set [1], the MIC worked out at 50 µM (≈ 14.1 µg/mL). In data set [1], `Cc1ccc(C(=O)N2CCC(Cn3c(C(C)C)nc4cc(C(=O)O)ccc43)CC2)cc1` gave an MIC of 25 µM (≈ 10.5 µg/mL).

Consider `O=C1Cn2c(nc3ccccc32)-c2ccc(NC(=O)c3ccccc3)cc2N1`, for which, in data set [1], the MIC was greater than 50 µM. The MIC90 is an inhibitory concentration at the 90% level, which refers to growth in some studies and to a panel of isolates in others. A low value points to higher susceptibility. A word on the logP: it is the decadic logarithm of the partition coefficient of the neutral form, usually between octanol and water. Low values mean a more hydrophilic compound, high ones a more lipophilic compound. `CCN(CC)c1ccc(/C=C/C(=N/Nc2nc(C)cs2)C2=Cc3ccccc3C2)cc1` returned an MIC90 in data set [4] of 2.5 µg/mL (≈ 5.83 µM). In data set [5], this molecule returned a logP of 6.03. Take `CC(C)c1nc2cc(C(=O)O)ccc2n1-c1ccc(O)cc1`: the MIC in data set [1] is 50 µM (≈ 14.8 µg/mL).

Molecule `CC(C)c1nc2cc(C(=O)O)ccc2n1Cc1cccc(F)c1` yielded an MIC in data set [1] of 12.5 µM (≈ 3.9 µg/mL).

In data set [5], `O=C(CCc1ccccc1)Nc1cc2nc(C3CCCCC3)[nH]c2cc1N1CC1` gave a logP of 4.57.

Molecule `Cc1ccc(C(=O)Nc2ccc3c(c2)NC(=O)Cn2c-3nc3ccccc32)cc1` gave an MIC in data set [1] of 0.39 µM (≈ 0.149 µg/mL). The Activity result with THP-1 [6] was “Non-Toxic”. In turn, `CC(C)c1nc2cc(C(=O)O)ccc2n1-c1ccc(C#N)cc1` registered an MIC in data set [1] of 50 µM (≈ 15.3 µg/mL).

For `COc1ccc(C(=O)N2CCC(Cn3c(C(C)C)nc4cc(C(=O)O)ccc43)CC2)cc1`, the MIC in data set [1] was 50 µM (≈ 21.8 µg/mL). `COc1cc(-n2c(C(C)C)nc3cc(C(=O)O)ccc32)cc(OC)c1O`: the “fold change (FC)” value in data set [3] is reported as 8 - 10. In data set [1], this molecule displayed an MIC of 0.78 µM (≈ 0.278 µg/mL). In the data set with THP-1 [2], the Activity result is on record as “Non-Toxic”.

For the molecule `CC(C)c1nc2cc(C(=O)O)ccc2n1-c1ccc(N(C)C)cc1`, the MIC in data set [1] was 50 µM (≈ 16.2 µg/mL). Consider `COc1ccc(C(=O)Nc2ccc3c(c2)NC(=O)Cn2c-3nc3ccccc32)cc1`, for which, in data set [1], the MIC turned out to be 3.12 µM (≈ 1.25 µg/mL). As for `COc1ccc(S(=O)(=O)Nc2ccc3c(c2)NC(=O)Cn2c-3nc3ccccc32)cc1`, the lowest concentration to inhibit growth in data set [1] (MIC) was 1.56 µM (≈ 0.678 µg/mL).

As to `O=C1Cn2c(nc3ccccc32)-c2ccc(NC(=O)c3ccc(F)cc3)cc2N1`, the “fold change (FC)” value in data set [3] is given as 8 - 10. Also, the MIC in data set [1] stood at 0.195 µM (≈ 0.0753 µg/mL). In addition, the Activity result with THP-1 [2] is reported as “Non-Toxic”.

`O=C1Cn2c(nc3ccccc32)-c2ccc(NC(=O)c3ccc(Cl)cc3)cc2N1`: the “fold change (FC)” value in data set [3] is on record as 8 - 10. Moreover, in data set [1], the MIC came out at 1.56 µM (≈ 0.628 µg/mL). Also, the Activity result in the data set with THP-1 [2] is on record as “Non-Toxic”. In turn, `CC(C)c1nc2cc(C(=O)O)ccc2n1-c1cccc([N+](=O)[O-])c1` showed an MIC in data set [1] of 25 µM (≈ 8.13 µg/mL). In the case of `O=C1Cn2c(nc3ccccc32)-c2ccc(NC(=O)c3ccc([N+](=O)[O-])cc3)cc2N1`, in data set [3], the “fold change (FC)” value was 8 - 10. In data set [1], the MIC was 0.195 µM (≈ 0.0806 µg/mL). Besides, the Activity entry in the data set on THP-1 [6] is on record as “Non-Toxic”. Turning to `CC(C)c1nc2cc(C(=O)O)ccc2n1-c1ccc(Br)cc1`, it took 50 µM (≈ 18 µg/mL) to inhibit growth in data set [1] (MIC). `CC(C)c1nc2cc(C(=O)O)ccc2n1CC1CCN(C(=O)c2ccc(F)cc2)CC1` had an MIC in data set [1] of 50 µM (≈ 21.2 µg/mL). Turning to `COc1cccc(-n2c(C(C)C)nc3cc(C(=O)O)ccc32)c1O`, in data set [1], the MIC came to 0.78 µM (≈ 0.255 µg/mL). Besides, the Activity entry with THP-1 [2] is reported as “Non-Toxic”.
